Activity calls are given as the source filed them. The rule behind the calls is not given here.
Target: Amyloid-beta precursor protein (Homo sapiens) (UniProt P05067)
Assay: Induction of HFIP-pretreated amyloid beta (1 to 42) (unknown origin) disaggregation after 48 hrs by silver staining-based SDS-PAGE analysis
In short: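 Aβ aggregates were incubated with compound for 48 h, with congo red as positive control. Size distribution (monomer, dimer, trimer, high-molecular-weight species) was analysed by SDS-PAGE with silver staining at the start and at the end of incubation.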

Chain of Amyloid-beta precursor protein (Homo sapiens) (P05067 whole entry): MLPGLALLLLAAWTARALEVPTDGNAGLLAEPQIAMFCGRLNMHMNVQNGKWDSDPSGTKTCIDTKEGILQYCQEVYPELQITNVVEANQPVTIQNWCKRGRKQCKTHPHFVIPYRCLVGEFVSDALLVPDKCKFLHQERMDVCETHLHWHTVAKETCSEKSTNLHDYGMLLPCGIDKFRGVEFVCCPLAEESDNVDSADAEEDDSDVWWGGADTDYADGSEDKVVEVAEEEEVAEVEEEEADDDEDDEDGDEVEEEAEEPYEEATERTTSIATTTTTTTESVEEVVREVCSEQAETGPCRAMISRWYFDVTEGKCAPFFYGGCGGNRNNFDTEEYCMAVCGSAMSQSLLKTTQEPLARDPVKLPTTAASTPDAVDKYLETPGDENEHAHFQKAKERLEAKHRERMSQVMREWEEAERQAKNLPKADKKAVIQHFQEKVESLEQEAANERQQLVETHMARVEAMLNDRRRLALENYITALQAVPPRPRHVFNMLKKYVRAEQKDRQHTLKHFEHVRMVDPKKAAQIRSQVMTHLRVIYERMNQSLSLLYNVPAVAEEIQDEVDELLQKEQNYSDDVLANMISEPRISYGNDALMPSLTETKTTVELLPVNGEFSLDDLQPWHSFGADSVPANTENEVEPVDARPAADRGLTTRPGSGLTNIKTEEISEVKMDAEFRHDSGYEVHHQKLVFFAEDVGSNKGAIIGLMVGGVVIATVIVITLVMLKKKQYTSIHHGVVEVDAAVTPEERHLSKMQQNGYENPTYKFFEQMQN

Activity: Active
SMILES: Nc1c(/N=N/c2ccc(-c3ccc(/N=N/c4cc(S(=O)(=O)O)c5ccccc5c4N)cc3)cc2)cc(S(=O)(=O)O)c2ccccc12

Source: ChEMBL document CHEMBL4028909, “Discovery of an Orally Bioavailable Benzofuran Analogue That Serves as a β-Amyloid Aggregation Inhibitor for the Potential Treatment of Alzheimer's Disease” (J Med Chem, 2018)
